# Compounds with a hit are over-represented: about 2.1% of the library has one in this group of screens.
# MsrA act – bovine MsrA enzyme activators, primary screen, biochemical, absorbance, HTS; Methionine sulfoxide reductase A (Bos taurus); purified bovine MsrA, absorbance read-out; activation, % at 10.6 µM; 360,000 compounds, 0.3% hits; AID 602163, 2012; in the data active means activation above about 7.5%
# MsrA inh – bovine MsrA enzyme inhibitors, primary screen, biochemical, absorbance, HTS; Methionine sulfoxide reductase A (Bos taurus); inhibition, % at 15.5 µM; 360,000 compounds, 0.75% hits; purified bovine MsrA, absorbance read-out; in the data active means inhibition above about 4.5%
# PKA-R2B act – activators of PKA-R2B holoenzyme, primary screen, biochemical, fluorescence polarization, Cy5-IP20, human; cAMP-dependent protein kinase catalytic subunit beta (Homo sapiens) + cAMP-dependent …; AID 504700, 2011; 340,000 compounds, 0.079% hits; activation, % at 11.4 µM; PKA-R2B holoenzyme dissociation; R2B truncated from residue 108, S112A mutant; 0% DMSO only, 100% 113 µM cGMP;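 active means activation above a cutoff set at the mean over all compounds plus 3 SD, cut at about 18% in these data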;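 further: higher means more holoenzyme dissociation and a rise in polarization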
# Target sequence (P31323 whole entry, looked up, other chains not shown, the tested form may be a part): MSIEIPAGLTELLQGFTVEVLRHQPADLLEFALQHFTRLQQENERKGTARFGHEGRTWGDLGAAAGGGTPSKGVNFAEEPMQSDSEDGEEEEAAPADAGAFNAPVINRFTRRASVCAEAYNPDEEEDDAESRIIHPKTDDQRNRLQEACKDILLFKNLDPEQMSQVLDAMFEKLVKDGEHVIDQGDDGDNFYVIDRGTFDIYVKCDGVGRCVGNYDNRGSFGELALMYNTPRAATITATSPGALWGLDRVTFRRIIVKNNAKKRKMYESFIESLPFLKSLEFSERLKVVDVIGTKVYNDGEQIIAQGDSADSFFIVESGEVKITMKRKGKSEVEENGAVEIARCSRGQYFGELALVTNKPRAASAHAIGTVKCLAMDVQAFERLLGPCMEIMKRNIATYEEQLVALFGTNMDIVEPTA
# VIM-2 inh – VIM-2 metallo-beta-lactamase inhibitors, primary screen, biochemical, epi-absorbance readout, Pseudomonas aeruginosa enzyme; purified VIM-2, nitrocefin hydrolysis, epi-absorbance fluorescence; inhibition, % at 5.6 µM; 290,000 compounds, 0.89% hits;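 active means inhibition above the mean of all tested compounds plus 3 SD, cutoff set per screening run, cut at about 7.5% in these data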;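 further: red hydrolysis product quenches plate fluorescence so inhibitors raise well fluorescence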
# PKA-R1A act – activators of PKA-R1A holoenzyme, primary screen, biochemical, fluorescence polarization, Cy5-IP20, bovine R1A, mouse PKAc; PKA-R1A dissociation; scaled: DMSO 0%, 113 µM cGMP 100%; activation, % at 11.4 µM; 340,000 compounds, 0.083% hits; AID 504707, 2011;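 active means percent activation above the mean of all tested compounds plus 3 SD, cut at about 19% in these data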;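 further: higher means more PKAc released from R1A so a rise in polarization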
# IMP-1 inhibitor – IMP-1 metallo-beta-lactamase inhibitors, primary screen, biochemical, epi-absorbance readout, Pseudomonas aeruginosa enzyme | metallo-beta-lactamase IMP-1 (Pseudomonas aeruginosa) | purified IMP-1, nitrocefin hydrolysis, epi-absorbance fluorescence | AID 1556, 2009 | inhibition, % at 5.6 µM | 290,000 compounds, 0.45% hits;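 active means inhibition above the mean plus 3 SD of all compounds in the same screening run, cut at about 4.5% in these data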
#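 System: Purified IMP-1 | Read-out basis: Percent enzyme inhibition | Controls: IMP-1 with DMSO as 0%, enzyme-free DMSO as 100% | Replicates: One well per compound | Doses: 5.6 µM nominal single concentration | Detection: Epi-absorbance fluorescence, 480 nm excitation, 530 nm emission | Incubation: 25 °C, 15 min preincubation, 25 min reaction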
# Numbers stand for hits; – = inactive; · = no result given.
SMILES,MsrA act,MsrA inh,PKA-R2B act,VIM-2 inh,PKA-R1A act,IMP-1 inhibitor
Cc1sc2ncnc(NCC(c3ccccc3)N(C)C)c2c1C (stereo unspecified),–,–,–,8.7,–,–
Cc1ccc(NC(=O)CNCc2ccccc2Cl)cc1S(=O)(=O)N(C)C,–,–,–,–,–,37
CCOC(=O)C(=CNc1ccccc1Cl)C(=O)OCC,–,–,–,–,–,–
COc1cccc(Nc2nc3ccccc3n3cnnc23)c1,–,–,–,7.8,–,–
CCN1CCCC1CNC(=O)Cn1cc(C)c(=O)[nH]c1=O (stereo unspecified),–,–,–,·,–,·
COc1ccc(Cn2c(-c3ccc(OC)cc3)n[nH]c2=S)cc1,–,–,–,11,–,–
COc1ccc(CN2C[C@H](COCc3ccccc3)Oc3cccc(F)c3S2(=O)=O)cc1,·,–,·,·,·,·
Clc1ccc(C2Nc3cccc4cccc(c34)N2)cc1Cl,–,–,–,–,–,6.1
O=C(CN1C(=O)NC2(CCCC2)C1=O)NCCc1ccc(Cl)cc1Cl,–,–,–,·,–,·
COc1ccc(CCC(=O)Nc2nc(C)c(C(=O)N(C)C)s2)cc1,–,–,–,–,–,11.4
Cc1ccc2c(CN3CCN(CCO)CC3)cc(=O)oc2c1C,–,–,–,9.9,–,–
CCOC(=O)c1c(NC(=O)CN2C(=O)CN(C)C2=O)sc(C)c1C,–,–,–,–,–,11
COc1ccccc1CCn1cnc(-c2cccc(Cl)c2)c1CC(C)C,·,–,·,·,·,·
COc1ccccc1NC(=O)CSc1n[nH]c(-c2ccccn2)n1,–,–,–,–,–,–
Cn1c(N)nc2nc(CCc3ccccc3)c(=O)[nH]c2c1=O,–,–,–,–,–,5.2
COc1ccccc1-c1cc(C(F)(F)F)n2ncc(S(=O)(=O)c3ccccc3)c2n1,–,9.4,–,–,–,–
CCN(CC)c1ccc(C=C2C(=O)OC(c3ccccc3)OC2=O)cc1 (stereo unspecified),–,–,–,–,–,–
CCOc1ncnc2c1sc1nc(C)cc(C)c12,–,–,–,–,–,–
CC(=O)Nc1c(O)nc(SCC(=O)Nc2c(C)cccc2C)[nH]c1=O,–,–,–,–,–,7.3
C=CCn1c(SCC(C)=O)nc2scc(-c3ccco3)c2c1=O,–,–,–,–,–,16
CC12CCC(=O)N1C(C(=O)N1CCN(c3ccc([N+](=O)[O-])cc3)CC1)CS2 (stereo unspecified),–,–,–,·,–,·
CC(=O)N1c2ccc(S(=O)(=O)N(C)CC(=O)Nc3ccccc3C)cc2CC1C (stereo unspecified),–,–,–,–,–,4.8
Cc1ccc(OCC(=O)Nc2sc3c(c2C#N)CC(C)(C)NC3(C)C)cc1,–,–,–,–,–,–
CCCCc1c(-c2ccccc2OC)ncn1Cc1ccc(OC)c(Cl)c1,·,–,·,·,·,·
CN(C)c1ccc(C2N3CC4(C)CN2CC(C)(C3)C4O)cc1 (stereo unspecified),–,5.5,–,–,–,–
SMILES,MsrA act,MsrA inh,PKA-R2B act,VIM-2 inh,PKA-R1A act,IMP-1 inhibitor
CCOC(=O)c1c(NC(C)=O)sc2c(OCC(O)CN(CC)CC)c(Br)ccc12 (stereo unspecified),–,–,–,9.3,–,–
COc1ccc(C(CC(=O)N2CCCC2)c2c(OC)cc(OC)c3c(-c4ccccc4)cc(=O)oc23)cc1 (stereo unspecified),9.0,–,–,·,–,·
O=C(O)[C@@H]1CSC2c3ccccc3C(=O)N21 (stereo partly specified),–,–,–,–,–,25
CCCCCCc1nc2nc(Cl)c(Cl)nc2[nH]1,–,–,–,·,–,·
CC(=O)Nc1ccc(/C=C(\C#N)C(=O)NC2CCCCC2)cc1,–,4.6,–,–,–,–
COc1ccc(Br)c2oc(SC)cc(=O)c12,–,–,–,9.2,–,–
Nc1ccc(-c2c3ccccc3nc3ccccc23)cc1,–,–,–,9.6,–,–
O=C(Nc1cccc(S(=O)(=O)NC2=NCCC2)c1)c1cc(=O)[nH]c2ccccc12,–,–,–,·,–,·
CCOC(=O)CNC(=O)c1cc2c(=O)[nH]c3ccc(C)cc3c2s1,–,–,–,–,–,–
COc1ccc(NC(=O)N(C)C[C@H]2OCc3cnnn3CCCC(=O)N([C@@H](C)CO)C[C@H]2C)c(OC)c1,–,–,–,·,–,·
CCOC(=O)C1=CCN(S(=O)(=O)c2ccc(Br)cc2)C1c1ccc(F)cc1 (stereo unspecified),·,–,·,·,·,·
CCCCc1nc2cc(C(=O)N3CCCC3)ccc2o1,–,–,–,–,–,–
C[C@@H](C(=O)Nc1nc(-c2ccccn2)cs1)N1C(=O)C2CCCCC2C1=O (stereo partly specified),–,–,–,–,–,11.4
COCc1cc(C)nc(OCC(=O)N/N=C/c2ccc(O)cc2O)c1C#N,–,4.5,–,–,–,–
CCC1(C)CC(C(N)=S)CCO1 (stereo unspecified),–,–,–,–,–,5.3
Cc1cccc(N2CCN(CC(=O)Nc3ccc(S(=O)(=O)N4CCOCC4)cc3)CC2)c1C,–,–,–,–,–,4.5
Cc1ccc(O)c(NC(=O)c2cc3nc4c(c(C(F)(F)F)n3n2)CCc2ccccc2-4)c1,–,–,–,–,–,–
O=C(NCCCO)c1c(O)c2cccc3c2n(c1=O)CCC3,–,–,–,11,–,–
Cc1c(OCC(=O)N2C[C@H]3C[C@@H](C2)c2cccc(=O)n2C3)ccc2c3c(c(=O)oc12)CCCC3,–,–,–,–,–,–
O=C(O)C1C2C=CC(C2)C1C(=O)NCc1ccc(Cl)cc1Cl (stereo unspecified),–,–,–,–,–,7.6
C=C1c2cc(OC)ccc2NC(=O)N1CC,–,–,–,–,–,5.8
O=C(NCCN1CCN(c2ccccc2)CC1)c1cccn2c(=O)c3ccccc3nc12,–,–,–,–,–,–
CN(CC(=O)Nc1cccc(F)c1)C(=O)CCc1nc2sc3c(c2c(=O)[nH]1)CCCC3,–,–,–,·,–,·
Oc1c(C=Nc2ccccc2)sc2ccccc12,–,–,–,–,–,–
COc1ccc(CCC(=O)Nc2sc(C(=O)N(C)C)c(C)c2C#N)cc1,–,–,–,–,–,–
